Test results reported in publication PMC8841436 (Clinical and Translational Science, 2021).

How the values were obtained:
healthy volunteers = experiment: Phase 1 safety and tolerability; format: in vivo, human; conditions: for Diarrhea, participants with adverse event / Headache, participants with adverse event: part B MAD
[1] = Plasma pharmacokinetics, part B; conditions: human, in vivo, n = 8
[2] = Urine pharmacokinetics, 60 mg cohort part A; format: in vivo, human
[3] = system: experimental autoimmune encephalomyelitis; experiment: Experimental autoimmune encephalomyelitis; format: in vivo; conditions: EAE mouse model; unpublished data
[4] = Plasma protein binding by equilibrium dialysis; format: in vitro ADME; conditions: human
[5] = system: lymphocyte subpopulations (T/B/NK/monocyte counts); experiment: Flow cytometry analysis of immune cell subsets in whole blood, part B; format: in vivo, human
How it was run: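 Healthy volunteers got oral liquid test compound (7.5, 15, 30, 60 or 90 mg) or matching placebo once daily for 10 days, fasted. Whole blood was drawn predose on days 1, 4 and 10. Flow cytometry counted T, B, NK and monocytes with CD3, CD4, CD8, CD14, CD19 and CD16/56 antibodies. Naïve (CD19+ CD27-) and memory (CD19+ CD27+) B cells were also counted. Error bars are SD.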

[6] = Plasma pharmacokinetics, part A; format: in vivo, human; conditions: for half-life / Tmax / AUC(0-inf) / AUC(0-t) / Cmax: human, in vivo
[7] = 7.5 mg q.d. 10 days, 8 participants
[8] = 15 mg q.d. 10 days, 8 participants
[9] = 30 mg q.d. 10 days, 8 participants
[10] = 60 mg q.d. 10 days, 8 participants
[11] = 90 mg q.d. 10 days, 8 participants
[12] = all tolebrutinib doses, 40 participants

AUC ([1]; 7.5 mg, AUC0‐24, MAD 7.5 mg q.d., Day 1, mean): 2.12 ng·h/mL | AUC ([1]; 7.5 mg, AUC0‐24, MAD 7.5 mg q.d., Day 10, mean): 3.07 ng·h/mL | Cmax ([1]; 7.5 mg, MAD 7.5 mg q.d., Day 1, mean): 1.17 ng/mL | Cmax ([1]; 7.5 mg, MAD 7.5 mg q.d., Day 10, mean): 1.32 ng/mL | Tmax ([1]; 7.5 mg, MAD 7.5 mg q.d., Day 1, median (min – max)): 1 h | Tmax ([1]; 7.5 mg, MAD 7.5 mg q.d., Day 10, median (min – max)): 1 h | half-life ([1]; 7.5 mg, t 1/2, MAD 7.5 mg q.d., Day 1, mean): 1.45 h | half-life ([1]; 7.5 mg, t 1/2, MAD 7.5 mg q.d., Day 10, mean): 1.57 h | AUC ([1]; 15 mg, AUC0‐24, MAD 15 mg q.d., Day 1, mean): 3.82 ng·h/mL | AUC ([1]; 15 mg, AUC0‐24, MAD 15 mg q.d., Day 10, mean): 5.85 ng·h/mL | Cmax ([1]; 15 mg, MAD 15 mg q.d., Day 1, mean): 1.96 ng/mL | Cmax ([1]; 15 mg, MAD 15 mg q.d., Day 10, mean): 2.51 ng/mL | Tmax ([1]; 15 mg, MAD 15 mg q.d., Day 1, median (min – max)): 1 h | Tmax ([1]; 15 mg, MAD 15 mg q.d., Day 10, median (min – max)): 1 h | half-life ([1]; 15 mg, t 1/2, MAD 15 mg q.d., Day 1, mean): 1.4 h | half-life ([1]; 15 mg, t 1/2, MAD 15 mg q.d., Day 10, mean): 1.68 h | AUC ([1]; 30 mg, AUC0‐24, MAD 30 mg q.d., Day 1, mean): 9.67 ng·h/mL | AUC ([1]; 30 mg, AUC0‐24, MAD 30 mg q.d., Day 10, mean): 14.9 ng·h/mL | Cmax ([1]; 30 mg, MAD 30 mg q.d., Day 1, mean): 6.25 ng/mL | Cmax ([1]; 30 mg, MAD 30 mg q.d., Day 10, mean): 7.46 ng/mL | Tmax ([1]; 30 mg, MAD 30 mg q.d., Day 1, median (min – max)): 0.75 h | Tmax ([1]; 30 mg, MAD 30 mg q.d., Day 10, median (min – max)): 1 h | half-life ([1]; 30 mg, t 1/2, MAD 30 mg q.d., Day 1, mean): 1.6 h | half-life ([1]; 30 mg, t 1/2, MAD 30 mg q.d., Day 10, mean): 2.02 h | AUC ([1]; 60 mg, AUC0‐24, MAD 60 mg q.d., Day 1, mean): 24.3 ng·h/mL | AUC ([1]; 60 mg, AUC0‐24, MAD 60 mg q.d., Day 10, mean): 18.2 ng·h/mL | Cmax ([1]; 60 mg, MAD 60 mg q.d., Day 1, mean): 8.47 ng/mL | Cmax ([1]; 60 mg, MAD 60 mg q.d., Day 10, mean): 6.69 ng/mL | Tmax ([1]; 60 mg, MAD 60 mg q.d., Day 1, median (min – max)): 1.25 h | Tmax ([1]; 60 mg, MAD 60 mg q.d., Day 10, median (min – max)): 1.5 h | half-life ([1]; 60 mg, t 1/2, MAD 60 mg q.d., Day 1, mean): 1.98 h | half-life ([1]; 60 mg, t 1/2, MAD 60 mg q.d., Day 10, mean): 2.37 h | AUC ([1]; 90 mg, AUC0‐24, MAD 90 mg q.d., Day 1, mean): 35.5 ng·h/mL | AUC ([1]; 90 mg, AUC0‐24, MAD 90 mg q.d., Day 10, mean): 56.6 ng·h/mL | Cmax ([1]; 90 mg, MAD 90 mg q.d., Day 1, mean): 19.3 ng/mL | Cmax ([1]; 90 mg, MAD 90 mg q.d., Day 10, mean): 21.7 ng/mL | Tmax ([1]; 90 mg, MAD 90 mg q.d., Day 1, median (min – max)): 1 h | Tmax ([1]; 90 mg, MAD 90 mg q.d., Day 10, median (min – max)): 1.5 h | half-life ([1]; 90 mg, t 1/2, MAD 90 mg q.d., Day 1, mean): 2.1 h | half-life ([1]; 90 mg, t 1/2, MAD 90 mg q.d., Day 10, mean): 2.83 h | CL renal ([2]; human, urine, po, 60 mg): ~5 mL/min | total mean amount recovered unchanged in urine ([2]; single oral 60 mg, fasted, after 12 h): 4.2 µg | fraction unbound [4]: ~0.065 | half‐life (mean) ([6]; after oral administration, fasting, across doses): 1.5 to 2 h | Dose proportionality of exposure ([6]; dose levels between 15 and 60 mg): approximately dose proportional | half-life ([6]; half‐life, plasma, as summarised in CSF section): 1.5 to 2 h | Tmax ([6]; po): ~1 h | AUC(0-inf) ([6]; po, 5 mg): 1.39 ng·h/mL | AUC(0-t) ([6]; po, 5 mg): 0.57 ng·h/mL | Cmax ([6]; po, 5 mg): 0.369 ng/mL | Tmax ([6]; po, 5 mg): 1 h | half-life ([6]; po, 5 mg, t 1/2, SAD, single oral 5 mg, fasting, mean, n = 6): 1.92 h | AUC(0-inf) ([6]; po, 15 mg): 4.06 ng·h/mL | AUC(0-t) ([6]; po, 15 mg): 3.67 ng·h/mL | Cmax ([6]; po, 15 mg): 1.97 ng/mL | Tmax ([6]; po, 15 mg): 1 h | half-life ([6]; po, 15 mg, t 1/2, SAD, single oral 15 mg, fasting, mean, n = 6): 1.39 h | AUC(0-inf) ([6]; po, 30 mg): 6.46 ng·h/mL | AUC(0-t) ([6]; po, 30 mg): 6.04 ng·h/mL | Cmax ([6]; po, 30 mg): 3.12 ng/mL | Tmax ([6]; po, 30 mg): 1 h | half-life ([6]; po, 30 mg, t 1/2, SAD, single oral 30 mg, fasting, mean, n = 6): 1.47 h | AUC(0-inf) ([6]; po, 60 mg): 15.9 ng·h/mL | AUC(0-t) ([6]; po, 60 mg): 15.6 ng·h/mL | Cmax ([6]; po, 60 mg): 6.89 ng/mL | Tmax ([6]; po, 60 mg): 1.5 h | half-life ([6]; po, 60 mg, t 1/2, SAD, single oral 60 mg, fasting, mean, n = 6): 1.67 h | AUC(0-inf) ([6]; po, 120 mg): 62.6 ng·h/mL | AUC(0-t) ([6]; po, 120 mg): 61.6 ng·h/mL | Cmax ([6]; po, 120 mg): 32.3 ng/mL | Tmax ([6]; po, 120 mg): 1 h | half-life ([6]; po, 120 mg, t 1/2, SAD, single oral 120 mg, fasting, mean, n = 6): 2.18 h | Dose proportionality of Cmax and AUC (power model) ([6]; single doses 5 to 120 mg): more than dose proportional
Compound: C=CC(=O)N1CCC[C@@H](n2c(=O)n(-c3ccc(Oc4ccccc4)cc3)c3c(N)nccc32)C1 [tolebrutinib]
Serious treatment-emergent adverse events (healthy volunteers; part A (SAD)): no serious treatment‐emergent adverse events | Tolerability (healthy volunteers; part A (SAD), single doses 5-120 mg): well‐tolerated | Severity of treatment-related TEAEs (healthy volunteers; part B (MAD), all combined dose groups): mild | Diarrhea, participants with adverse event (healthy volunteers; [7]): 1 | Headache, participants with adverse event (healthy volunteers; [7]): 2 | Diarrhea, participants with adverse event (healthy volunteers; [8]): 1 | Headache, participants with adverse event (healthy volunteers; [8]): 1 | Diarrhea, participants with adverse event (healthy volunteers; [9]): 2 | Headache, participants with adverse event (healthy volunteers; [9]): 1 | Diarrhea, participants with adverse event (healthy volunteers; [10]): 0 | Headache, participants with adverse event (healthy volunteers; [10]): 0 | Diarrhea, participants with adverse event (healthy volunteers; [11]): 5 | Headache, participants with adverse event (healthy volunteers; [11]): 0 | Diarrhea, participants with adverse event (healthy volunteers; [12]): 9 | Headache, participants with adverse event (healthy volunteers; [12]): 4 | Protection from disease induction [3]: dose‐dependent protection | circulating total B cell levels (both naïve and memory B cells) ([5]; day 4 and day 10, all part B cohorts): Elevated | B cell depletion ([5]; part B MAD): did not result in B cell depletion | other immune cell populations: T cells (total CD3, CD4, CD8), monocytes, NK ([5]; part B MAD): No changes
